Measured values collected from several papers.
Protocols differ between the studies behind these lines.
Organism: Escherichia coli
Observed: microbial growth

COc1cc(Cc2cnc(N)nc2N)cc(OC)c1OC
MIC: ~0.2 µM

CC(C)Oc1c(NC(=O)c2ccc(NC(=O)[C@H](CC(N)=O)NC(=O)c3ccc(NC(=O)c4ccc(C#N)cc4)cc3)cc2)ccc(C(=O)Nc2cc(C(=O)O)n(C)c2)c1O
MIC (DSM1116): 0.5 µg/mL

CC1(C)S[C@@H]2[C@H](NC(=O)[C@H](N)c3ccccc3)C(=O)N2[C@H]1C(=O)O
MIC (broth dilution; ATCC25922): 8 µg/mL

O=c1[nH]cc(F)c(=O)[nH]1
MIC (broth dilution; 24 h): > 32 µg/mL

N=C(N)c1cccc(OCc2ccc(COc3cccc(C(=N)N)c3)cc2)c1
MIC (BW25113): > 200 µg/mL

Cc1ccccc1NCc1ccc(Oc2ccccn2)cc1
MIC: > 25 µg/mL

Cc1cc(=O)[nH]n1C(=O)c1ccc(-n2c(C)ccc2C)cc1
MIC (broth dilution; ATCC10536; 18 h): 250 µg/mL

CC(C)Oc1c(NC(=O)c2ccc(NC(=O)[C@H](CC(N)=O)NC(=O)c3ccc(NC(=O)c4ccccc4[N+](=O)[O-])cc3)cc2)ccc(C(=O)Nc2ccc(C(=O)O)cc2)c1O
MIC (DSM1116): 8 µg/mL

CSc1ccc(-c2nc3ccccc3[nH]2)cc1
MIC (broth dilution; ATCC25922): 64 µg/mL

Cc1cc(C)n(C(=O)c2ccc(-n3c(C)ccc3C)cc2)n1
MIC (broth dilution; ATCC10536; 18 h): 250 µg/mL

CCCCCCC#Cc1cncc(-c2nnc(SCc3ccc(Cl)cc3)n2C)c1
MIC: ≥ 20 µg/mL

CO[C@H]1O[C@H](COC(c2ccccc2)(c2ccccc2)c2ccccc2)[C@@H](OC(=O)c2ccc(C(C)(C)C)cc2)[C@H](OC(=O)c2ccc(C(C)(C)C)cc2)[C@H]1OC(=O)c1ccc(C(C)(C)C)cc1
MIC (broth dilution): 1 µg/mL

N=C(N)c1ccc(OCCC(CCOc2ccc(C(=N)N)cc2)c2ccccc2)cc1 (centres unmarked)
MIC (broth dilution; BW25113): > 200 µg/mL

Cc1ccc(C)n1-c1ccc(-c2nnc(-c3ccccc3Cl)[nH]2)cc1
MIC (broth dilution; ATCC10536; 18 h): 250 µg/mL

N=C(N)c1ccc(OCc2cc(COc3ccc(C(=N)N)cc3)cc(-c3ccccc3)c2)cc1
MIC (broth dilution; W3110): 100 µg/mL

NCCCNC1CCCCc2c1[nH]c1ccc(Br)cc21 (centres unmarked)
MIC (broth dilution; ATCC25922): 16 µg/mL

CCCCCCC#Cc1cncc(-c2nnc(SCc3ccc(Cl)c(F)c3)n2C)c1
MIC: ≥ 20 µg/mL

CC(C)Oc1c(NC(=O)c2ccc(NC(=O)[C@H](CC(N)=O)NC(=O)c3ccc(NC(=O)c4ccc(C#N)cc4)cc3)cc2)ccc(C(=O)Nc2ccc(C(=O)O)cc2)c1O
MIC (DSM1116): 0.5 µg/mL

N=C(N)c1ccc(OCCCCCCCCCCCOc2ccc(C(=N)N)cc2)cc1
MIC (broth dilution; BW25113): > 25 µg/mL

C=CCn1c(-c2ccc(OC)c(OC)c2)nc2ccccc21
MIC (broth dilution; ATCC25922): 128 µg/mL

CC1=NN(CNC(=O)c2ccccn2)C(=O)C1=NNn1c(-c2ccccc2)nc2ccccc2c1=O
MIC (broth dilution; 24 h): 52 µM

Cc1cc(C(=O)Nc2ccc(C(=O)N[C@@H](CC(N)=O)C(=O)Nc3ccc(C(=O)Nc4ccc(C(=O)Nc5ccc(C(=O)O)cc5)c(O)c4OC(C)C)cc3)cc2)ccc1C#N
MIC (DSM1116): 0.5 µg/mL

CCCCCCCC(=O)Oc1c(C)c(O)c(C(=O)/C=C/c2ccccc2)c(OC)c1C
MIC (broth dilution; ATCC25922): 5000 µg/mL

Cc1ccc2nc(-c3ccc(Cl)c(Cl)c3)n(Cc3ccccc3)c2c1
MIC (broth dilution; ATCC25922): 32 µg/mL

CC1=NN(CNc2c(O)c(S(=O)(=O)O)cc3ccccc23)C(=O)C1=NNn1c(-c2ccccc2)nc2ccccc2c1=O
MIC (broth dilution; 24 h): 41.8 µM

Cc1ccc2nc(-c3ccc(N(C)C)cc3)[nH]c2c1
MIC (broth dilution; ATCC25922): 64 µg/mL

N=C(N)c1ccc(OCCCCCOc2ccc(C(=N)N)cc2)cc1
MIC (broth dilution; ATCC25922): 200 µg/mL

CCCCCC(=O)Oc1c(C)c(O)c(C(=O)/C=C/c2ccccc2)c(OC)c1C
MIC (broth dilution; ATCC25922): 5000 µg/mL

N=C(N)c1ccccc1OCc1ccc(COc2ccccc2C(=N)N)cc1
MIC (broth dilution; BW25113): > 200 µg/mL

CC(C)Oc1c(NC(=O)c2ccc(NC(=O)[C@H](CC(N)=O)NC(=O)c3cccc(-c4cccc(C#N)c4)c3)cc2)ccc(C(=O)Nc2ccc(C(=O)O)cc2)c1O
MIC (DSM1116): > 64 µg/mL

COc1c(C)c(OC)c(C(=O)/C=C/c2ccccc2)c(OC)c1C
MIC (broth dilution; ATCC25922): 5000 µg/mL

C/C(O)=C1\C(=O)C(CC(C)C)N(C(=O)C=Cc2ccccc2)C1=O (centres unmarked)
MIC (K12; K12): > 200 µg/mL

CN[C@H](CC(C)C)C(=O)N[C@H]1C(=O)N[C@@H](CC(N)=O)C(=O)N[C@H]2C(=O)N[C@H]3C(=O)N[C@H](C(=O)N[C@H](C(=O)O)c4cc(O)cc(O)c4-c4cc3ccc4O)[C@H](O)c3ccc(c(Cl)c3)Oc3cc2cc(c3O[C@@H]2O[C@H](CO)[C@@H](O)[C@H](O)[C@H]2O[C@H]2C[C@](C)(N)[C@H](O)[C@H](C)O2)Oc2ccc(cc2Cl)[C@H]1O
MIC (broth dilution; ATCC25922; 18 h): > 32 µg/mL

N=C(N)c1ccc(OCc2ccc(COc3ccc(C(=N)N)cc3)cc2)cc1
MIC (BW25113; 20 h): > 200 µg/mL

CCCCCCC/C=C/C(=O)N1C(=O)/C(=C(/C)O)C(=O)C1CCC(=O)O (centres unmarked)
MIC (K12; K12): > 200 µg/mL

O=C(Nc1ncc([N+](=O)[O-])s1)c1cc2ccccc2s1
MIC: < 50 µM

C/C(=C\c1ccc(C#N)cc1)C(=O)Nc1ccc(C(=O)N[C@@H](CC(N)=O)C(=O)Nc2ccc(C(=O)Nc3ccc(C(=O)Nc4ccc(C(=O)O)cc4)c(O)c3OCC(C)C)cc2)cc1
MIC (DSM1116): 0.5 µg/mL

CCCCCCC/C=C/C(=O)N1C(=O)/C(=C(\O)c2ccc(OCOCCOC)cc2)C(=O)C1CC(C)C (centres unmarked)
MIC (K12; K12): > 200 µg/mL

CSc1ccc(/C=C/c2cc(/C=C3\Sc4ccccc4N3CCCN3CCCC3)c3ccccc3[n+]2C)cc1.[I-]
MIC (broth dilution; ATCC25922): 16 µg/mL

Oc1ccc(Br)cc1-c1nc2ccccc2[nH]1
MIC (broth dilution; ATCC25922): 64 µg/mL

Cc1cccc(NCc2ccc(Oc3ccccn3)cc2)c1
MIC: > 50 µg/mL

NC1CCCCc2c1[nH]c1ccc(Cl)c(Cl)c21 (centres unmarked)
MIC (broth dilution; ATCC25922): 16 µg/mL

Cc1ccc2nc(-c3ccc([N+](=O)[O-])cc3)n(Cc3ccccc3Cl)c2c1
MIC (broth dilution; ATCC25922): 32 µg/mL

C[C@H]1COc2c(N3CCN(C)CC3)c(F)cc3c(=O)c(C(=O)O)cn1c23
MIC (broth dilution; ATCC25922): 0.25 µg/mL

N=C(N)c1ccc(OCc2ccc(Br)cc2COc2ccc(C(=N)N)cc2)cc1
MIC (broth dilution; ATCC25922): > 200 µg/mL

O=C(CCCCCCCC[P+](c1ccccc1)(c1ccccc1)c1ccccc1)Nc1cc(O)c(O)c(O)c1.[Br-]
MIC (broth dilution; ATCC25922; 18 h): > 32 µg/mL

COc1cccc(-c2nc3ccccc3n2Cc2ccccc2)c1
MIC (broth dilution; ATCC25922): 128 µg/mL

C/C(=C\c1ccc(C#N)cc1)C(=O)Nc1ccc(C(=O)N[C@@H](CC(N)=O)C(=O)Nc2ccc(C(=O)Nc3ccc(C(=O)Nc4ccc(C(=O)O)cc4)c(O)c3OC(C)C)cc2)cc1
MIC (DSM1116): 0.125 µg/mL

Cc1c(CN(C)C(=O)/C=C/c2cnc3c(c2)CC(CCN)C(=O)N3)oc2ccccc12.Cl (centres unmarked)
MIC (broth dilution; BAA2469; clinical isolate): 2 µg/mL

Cc1ccc2nc(-c3ccc(F)cc3)n(Cc3ccccc3)c2c1
MIC (broth dilution; ATCC25922): 128 µg/mL

CO[C@@H](C(N)=O)[C@H](NC(=O)c1ccc(NC(=O)c2ccc(C#N)cc2)cc1)C(=O)Nc1ccc(C(=O)Nc2ccc(C(=O)Nc3ccc(C(=O)O)cc3)c(O)c2OC(C)C)cc1
MIC (DSM1116): < 0.03 µg/mL

Clc1cccc(NCc2ccc(Oc3ccccn3)cc2)c1
MIC: > 25 µg/mL

C[C@@H](O)[C@H]1C(=O)N2C(C(=O)O)=C(S[C@@H]3CN[C@H](C(=O)N(C)C)C3)[C@H](C)[C@H]12
MIC (broth dilution; ATCC35218): ≤ 0.125 µg/mL
